Test results published in ChEMBL document CHEMBL3351255, “Synthesis of dihydroresveratrol glycosides and evaluation of their activity against melanogenesis in B16F0 melanoma cells” (Eur J Med Chem, 2014).

Legend:
[1] = tested on: B16-F10; assay: Potency index, ratio of kojic acid to test compound for inhibition of melanogenesis in mouse B16F10 cells; format: functional
[2] = Toxicity in mouse B16F10 cells assessed as protein content at 25.5 uM incubated for 72 hrs by BCA protein assay; format: cell-based
In short: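 Treatment was the same as above: B16F0 cells in DMEM with 5% FBS plus sample in ethanol, with medium and sample renewed after 72 h and cells harvested by trypsin 72 h later. Total cellular protein in the pelleted cells was measured by bicinchoninic acid (BCA) assay and expressed as % of negative control.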

[3] = Toxicity in mouse B16F10 cells assessed as cell viability at 25.5 uM incubated for 72 hrs by BCA protein assay; format: cell-based; conditions: read-out: Activity
[4] = tested on: B16-F0; assay: Effect on melanogenesis in mouse B16F0 cells assessed as melanin content at 1 mM incubated for 72 hrs; conditions: B16-F0, 72 h

SMILES: C=CC/C=C\C/C=C\CCCCCCCc1cc(O)cc(O)c1
- Ratio [1]: 40
- Activity [2]: 98%
- viability at 72 h, 25.5 µM [3]: 102%

SMILES: O=c1cc(CO)occ1O [KOJIC ACID]
- melanin content at 1000 µM [4]: 79%
